In the library only some 4.1% were active in any assay of this set; here they are far more common.
KCNK9 block – KCNK9 potassium channel inhibitors, primary screen, HEK293 cells, thallium flux | AID 488922, 2010 | B-score at 10 µM | FluxOR thallium flux fluorescence; hits give low values | Potassium channel subfamily K member 9 (Homo sapiens), Q9NPC2 | actives 1.2% (n = 310,000);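 active = ratio B-score over 3 SD below the library mean, with starting fluorescence within 5 SD of its mean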;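 note: negative B-score means less thallium flux so channel inhibition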
KCC2 mod – KCC2 cotransporter modulators, thallium flux, primary screen, cell-based, HEK293 KCC2, FluoZin-2 fluorescence, MLSMR; KCC2 cells, thallium flux FluoZin-2 fluorescence; B-score of Tl+ flux slope (higher = more flux/activation; lower = inhibition) at 10 µM; actives 2.2% (n = 190,000);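 active = thallium flux slope and its plate-corrected score both differing from the plate sample mean at a set confidence after two filtering rounds, in either direction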;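 note: slope of fluorescence scaled to starting intensity during 10 to 20 s after thallium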
hERG rescue – hERG rescue from dofetilide block, primary screen, cell-based, CHO-hERG, FluxOR thallium flux, dofetilide IC70. Voltage-gated inwardly rectifying potassium channel KCNH2 (Homo sapiens), Q12809. dofetilide IC70 present. activation (rescue from dofetilide block), less the hit threshold, % at 10 µM. actives 0.51% (n = 310,000). AID 1511, 2009;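 active = activation above the mean of controls blocked by dofetilide plus 5 SD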;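 note: thallium influx through hERG after potassium depolarization seen as dye fluorescence rise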
KCNQ1 act – potentiators or activators of KCNQ1 channel, primary screen, cell-based, thallium flux, high-throughput; actives 0.35% (n = 310,000); Potassium voltage-gated channel subfamily KQT member 1 (Homo sapiens), P51787; B-score at 10 µM; AID 2648, 2010; CHO-K1 KCNQ1, thallium flux FluxOR fluorescence; hits give high values;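 active = fluorescence ratio B-score, a plate-corrected score, at least three library SD, with initial intensity B-score within 5 SD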
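Doses: Single concentration per compound, DMSO matched to controls | Test system: KCNQ1-transfected CHO-K1 cells | Timing: 90 min dye loading and 20 min compound exposure, both at room temperature | Measured by: Kinetic FluxOR thallium fluorescence, 10-s 1-Hz baseline, 110-s post-stimulus read | Medium: Assay buffer with matched DMSO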
KCNK3 inh – human KCNK3 channel inhibitors, primary screen, CHO cells, FluxOR thallium flux, B-score | actives 0.84% (n = 340,000) | B-score at 10 µM | AID 602410, 2012 | FluxOR fluorescence; hits give low values;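 active = B-score under library mean minus 4 SD, starting fluorescence ratio at most library mean plus 5 SD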;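 note: more negative B-score means stronger inhibition of thallium flux through KCNK3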
Target sequence (O14649 whole entry, looked up): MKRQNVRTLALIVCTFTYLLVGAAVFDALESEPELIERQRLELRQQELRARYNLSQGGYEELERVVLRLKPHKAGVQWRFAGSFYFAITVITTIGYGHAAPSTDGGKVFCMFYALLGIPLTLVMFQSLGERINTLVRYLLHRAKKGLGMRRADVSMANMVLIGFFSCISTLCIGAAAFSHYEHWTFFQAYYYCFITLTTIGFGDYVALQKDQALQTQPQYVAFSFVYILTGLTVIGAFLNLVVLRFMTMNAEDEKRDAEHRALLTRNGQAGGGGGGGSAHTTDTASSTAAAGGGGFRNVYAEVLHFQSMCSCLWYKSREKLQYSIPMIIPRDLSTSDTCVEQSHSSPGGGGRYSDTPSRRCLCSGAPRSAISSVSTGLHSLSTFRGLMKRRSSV
KCNQ1 inh – inhibitors of human KCNQ1 channel, primary screen, cell-based, thallium flux, high-throughput; actives 1.3% (n = 310,000); CHO-K1 KCNQ1, FluxOR thallium flux fluorescence; hits give high values; B-score at 10 µM; Potassium voltage-gated channel subfamily KQT member 1 (Homo sapiens), P51787;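 active = compounds whose thallium flux B-score, printed positive for inhibition, exceeds three library SD while starting fluorescence stays within three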;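 note: channel opened by potassium depolarization with thallium stimulus after 20 min compound exposure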
KCC2 secondary – KCC2 modulators in sodium-free buffer, confirmation, cell-based, HEK293 KCC2, thallium flux, secondary assay; shares compounds with KCC2 mod; FluoZin2 fluorescence; hits give high values; normalised thallium flux (F/F0 slope) at 10 µM; actives 15% (n = 3,700); AID 1713, 2009;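 active = thallium flux slope above the same plate's solvent-only control mean plus 3 SD; inconclusive = the two replicate wells disagree; inactive = no significant difference from solvent-only control wells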
KCC2 bumet counter – thallium flux persisting under bumetanide in KCC2 cells, confirmation, counter-screen for KCC2 modulator project, cell-based, HEK293 KCC2, FluoZin2, secondary assay 3 | actives 49% (n = 3,700) | AID 1714, 2009 | normalized thallium flux at 10 µM | HEK293-KCC2 + bumetanide/ouabain; hits give high values | shares compounds with KCC2 mod;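 active = thallium entry rate above the same plate's blocked-transporter control wells by more than 3 SD; inconclusive = the two repeat wells disagree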;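 note: raw slope of fluorescence over initial fluorescence between 10 and 20 s after thallium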
KCC2 sec2 – KCC2 modulators without ouabain present, confirmation, cell-based, HEK293 KCC2, thallium flux, FluoZin2, secondary assay 2; AID 1715, 2009; normalized thallium flux at 10 µM; shares compounds with KCC2 mod; thallium flux FluoZin2 fluorescence; actives lie on both sides; F/F0 rise rate, 10–20 s post-thallium; actives 23% (n = 3,700);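 active = thallium flux slope more than 3 SD above or below the plate's solvent-only control mean, mostly below; inconclusive = the two repeat wells disagreed; inactive = no significant shift from solvent-only controls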;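 note: raw slope with 0.1% DMSO as baseline and bumetanide as block control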
HEK counter1 – thallium flux modulation in parental HEK cells, confirmation, counter-screen for KCC2 modulator project, cell-based, counterscreen 1. shares compounds with KCC2 mod. HEK293 parental cells, thallium flux FluoZin2, ouabain; baseline-ratio fluorescence slope, 10–20 s after thallium. thallium flux rate (normalised fluorescence) at 10 µM. actives 46% (n = 3,700);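 active = thallium flux rate significantly above the same plate's solvent-only control wells, beyond their mean plus 3 SD; inconclusive = the two replicate wells gave conflicting results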
KCC2 ouabain – KCC2 inhibitors and activators, ouabain retest, confirmation, HEK-KCC2 cells; shares compounds with KCC2 mod; HEK293-KCC2, thallium flux FluoZin2 fluorescence; bidirectional: low = inhibitor, high = activator; raw Tl+ flux slope (below DMSO = inhibition, above = activation) at 10 µM; actives 48% (n = 3,700); AID 1717, 2009;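 active = thallium flux slope beyond 3 SD from same-plate DMSO control mean in most replicates, usually higher, sometimes lower; inconclusive = repeat tests gave conflicting results; inactive = no significant difference from controls in most replicates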;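 note: slope of initial-normalized fluorescence between seconds 10 and 20 after thallium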
HEK293 Tl flux2 – native HEK Tl+ uptake effects, second counter-screen – HEK cells, counterscreen 2, counter-screen for KCC2 modulator project, confirmation; shares compounds with KCC2 mod; HEK293 parental, thallium flux FluoZin-2 fluorescence slope; thallium flux slope at 10 µM; actives 33% (n = 3,700); AID 1718, 2009;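 active = thallium flux slope above the same plate's solvent-control mean plus 3 SD in both duplicate wells; inconclusive = duplicate wells that disagreed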;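 note: run without ouabain in cells lacking the KCC2 cotransporter; slope of fluorescence scaled to its starting value between 10 and 20 s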
Starred values were filed as active, the others as inactive.

For CC(C)(C)C1CCC(N2CCN(c3ccccc3)CC2)CC1 (stereo not drawn) the results were KCNK9 block inactive, hERG rescue -6, KCNQ1 act inactive, KCNK3 inh inactive and KCNQ1 inh inactive.
Screening CC(=O)Nc1ccc(N(C(=O)c2ccco2)C(C(=O)NC2CCCCC2)c2ccccc2)cc1 (stereo not drawn) returned KCNK9 block inactive, hERG rescue -6, KCNQ1 act inactive, KCNK3 inh inactive and KCNQ1 inh inactive.
Screening Cc1[nH]n(-c2ccccc2)c(=O)c1/C=N/N1C(=O)c2cccc3cccc(c23)C1=O returned KCNK9 block inactive, KCC2 mod 24*, hERG rescue -7, KCNQ1 act inactive, KCNK3 inh inactive, KCNQ1 inh inactive, KCC2 secondary inconclusive, KCC2 bumet counter 0.02*, KCC2 sec2 0.045*, HEK counter1 0.017*, KCC2 ouabain 0.032* and HEK293 Tl flux2 0.017*.
For O=S(=O)(NC(=S)NC1CCCCC1)c1ccc(Cl)cc1 the results were KCNK9 block inactive, KCC2 mod 11*, hERG rescue 5.5*, KCNQ1 act inactive, KCNK3 inh inactive, KCNQ1 inh inactive, KCC2 secondary 0.017, KCC2 bumet counter 0.02*, KCC2 sec2 0.032, HEK counter1 0.02*, KCC2 ouabain 0.025* and HEK293 Tl flux2 0.022*.
Screening COc1ccc(OCCCc2c(C)n[nH]c2C)cc1 returned KCNK9 block inactive, KCC2 mod 4.8*, hERG rescue -7, KCNQ1 act inactive, KCNK3 inh inactive, KCNQ1 inh inactive, KCC2 secondary 0.0088, KCC2 bumet counter 0.0068, KCC2 sec2 0.03, HEK counter1 0.0077, KCC2 ouabain 0.033 and HEK293 Tl flux2 inconclusive.
O=C(c1ccco1)N1CCN(C(=O)c2cn(-c3ccccc3)nc2-c2ccc(F)cc2)CC1 was read as KCNK3 inh inactive.
CN(C)S(=O)(=O)c1cccc(NC(=S)NN=C(Cc2ccccc2)Cc2ccccc2)c1 was read as KCNK9 block inactive, KCC2 mod 5.9*, hERG rescue -4, KCNQ1 act inactive, KCNK3 inh inactive, KCNQ1 inh inactive, KCC2 secondary 0.0069, KCC2 bumet counter 0.0099*, KCC2 sec2 0.034, HEK counter1 0.014*, KCC2 ouabain 0.023 and HEK293 Tl flux2 0.016*.
O=C(O)c1ccc(Cl)c(NC(=S)NC(=O)c2ccccc2[N+](=O)[O-])c1 was read as KCNK9 block inactive, KCC2 mod -0.019, hERG rescue -4, KCNQ1 act inactive, KCNK3 inh inactive and KCNQ1 inh inactive.
`CC=Cc1cc(OC)c2c(c1)C(C)C(c1ccc(O)c(OC)c1)O2` (stereo not drawn) gave KCNK3 inh inactive.
For Cc1ccc(C)c(S(=O)(=O)N2CCCCC2CCNC(=O)C(=O)NCc2ccco2)c1 (stereo not drawn) the results were KCNK9 block inactive, hERG rescue -14, KCNQ1 act inactive, KCNK3 inh inactive and KCNQ1 inh inactive.
For CC[C@H](C)[C@H](NC(=O)c1ccc(Cl)cc1)C(=O)OCC(=O)c1c(N)n(C)c(=O)n(C)c1=O the results were KCNK3 inh inactive.
O=C(Nc1ccccn1)c1ccc(COc2ccccc2Cl)o1 was read as KCNK9 block inactive, KCC2 mod -4*, hERG rescue -10, KCNQ1 act inactive, KCNK3 inh inactive, KCNQ1 inh inactive, KCC2 secondary 0.0069, KCC2 bumet counter 0.0047, KCC2 sec2 0.024*, HEK counter1 0.0073, KCC2 ouabain 0.015* and HEK293 Tl flux2 0.01.
For CC1CCc2c(sc3ncnc(SCC(=O)c4ccccc4)c23)C1 (stereo not drawn) the results were KCNK9 block inactive, KCC2 mod 2, hERG rescue -5, KCNQ1 act inactive, KCNK3 inh inactive and KCNQ1 inh inactive.
For S=c1[nH]nc(-c2ccc3ccccc3n2)n1-c1cc(Cl)cc(Cl)c1 the results were KCNK9 block inactive, KCC2 mod 22*, hERG rescue -1, KCNQ1 act inactive, KCNK3 inh inactive, KCNQ1 inh inactive, KCC2 secondary 0.021*, KCC2 bumet counter 0.054*, KCC2 sec2 0.033, HEK counter1 0.039*, KCC2 ouabain 0.051* and HEK293 Tl flux2 0.013*.

Compound activity (PubChem)
